{"source": "ChEMBL document CHEMBL1121966", "about": "“(2R*,3S*)-1-[125I]Iodo-2,3-bis(4-hydroxyphenyl)pentane ([125I]iodonorhexestrol) and (2R*,3S*)-1-[77Br]Bromo-2,3-bis(4-hydroxyphenyl)pentane ([77Br]bromonorhexestrol), two gamma-emitting estrogens that show receptor-mediated uptake by target tissues in vivo” (1982)", "key": {"Rattus norvegicus [1]": {"species_on_record": "Rattus norvegicus", "assay": "Percent injected dose per gram lung at 3h", "type": "functional", "procedure,_shortened": "(§1)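 Immature (25 day) female Sprague-Dawley rats (ca. 50 g) were dosed iv (jugular or tail vein) in ethanol plus 0.9% NaCl/rat serum (1:1). Doses were 2 μCi of [125I]iodonorhexestrol (≤15 pmol/dose), or 2 μCi each of [77Br]bromonorhexestrol (≤1.25 pmol/dose) and 16α-[125I]iodoestradiol (2 pmol/dose). Rats were killed at 1, 3 or 6 h; blood and tissues were weighed and γ-counted. Thyroid weight assumed 0.005 g/100 g body weight. Mean ± SD.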"}, "[2]": {"assay": "Liver/blood distribution ratio was determined in immature female rats at 1 hr", "type": "functional", "procedure,_shortened": "(§2)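 Immature (25-day, ca. 50 g) Sprague-Dawley female rats received an iv injection (jugular or tail vein) of HPLC-purified tracer in ethanol plus 0.9% NaCl/rat serum 1:1. Doses were 2 μCi [125I]iodo tracer (≤15 pmol), or 2 μCi [77Br]bromo tracer (≤1.25 pmol) with 2 μCi 16α-[125I]iodoestradiol. Animals were killed at 1 h; blood and tissues were weighed and γ-counted. Blocking: coinjected unlabeled estradiol, 9 μg (iodo) or 18 μg (bromo). Mean ± SD.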"}, "Rattus norvegicus [3]": {"species_on_record": "Rattus norvegicus", "assay": "Percent injected dose per gram blood at 6 hr", "type": "functional", "procedure,_shortened": "(§3)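 Dual-label study in immature 25-day female Sprague-Dawley rats (ca. 50 g). Each received 2 μCi [77Br]bromo tracer (≤1.25 pmol/dose) and 2 μCi 16α-[125I]iodoestradiol (2 pmol/dose) by tail or jugular vein, in ethanol diluted with saline/rat serum 1:1. Rats were killed at 3 or 6 h; blood and 11 tissues were weighed and counted. Five rats per time point; mean ± SD.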"}, "[4]": {"assay": "Spleen/blood distribution ratio was determined in immature female rats at 1 hr with unlabeled estradiol", "type": "functional"}, "[5]": {"assay": "Ovary/blood distribution ratio was determined in immature female rats at 1 hr", "type": "functional", "procedure,_shortened": "as §2"}, "Rattus norvegicus [6]": {"species_on_record": "Rattus norvegicus", "assay": "Percent injected dose per gram Muscle at 6 hr", "type": "functional", "procedure,_shortened": "as §3"}, "[7]": {"assay": "Ovary/blood distribution ratio was determined in immature female rats at 3h", "type": "functional", "procedure,_shortened": "as §3"}, "[8]": {"assay": "Kidney/blood distribution ratio was determined in immature female rats at 1 hr with unlabeled estradiol", "type": "functional", "procedure,_shortened": "as §2"}, "[9]": {"assay": "Uterus/blood distribution ratio was measured in immature female rats at 3h", "type": "functional", "procedure,_shortened": "as §1"}, "Rattus norvegicus [10]": {"species_on_record": "Rattus norvegicus", "assay": "Percent injected dose per gram kidney at 1 hr with unlabeled estradiol", "type": "functional", "procedure,_shortened": "as §2"}, "Rattus norvegicus [11]": {"species_on_record": "Rattus norvegicus", "assay": "Percent injected dose per gram esophagus at 1 hr with unlabeled estradiol", "type": "functional", "procedure,_shortened": "as §2"}, "Rattus norvegicus [12]": {"species_on_record": "Rattus norvegicus", "assay": "Percent injected dose per gram Uterus at 3h", "type": "functional", "procedure,_shortened": "as §3"}, "Rattus norvegicus [13]": {"species_on_record": "Rattus norvegicus", "assay": "Percent injected dose per gram Muscle at 1 hr with unlabeled estradiol", "type": "functional", "procedure,_shortened": "as §2"}, "[14]": {"assay": "Spleen/blood distribution ratio was determined immature female rats at 3h", "type": "functional", "procedure,_shortened": "as §1"}, "Rattus norvegicus [15]": {"species_on_record": "Rattus norvegicus", "assay": "Percent injected dose per gram esophagus at 3h", "type": "functional", "procedure,_shortened": "as §3"}, "[16]": {"assay": "Liver/blood distribution ratio was determined in immature female rats at 3h", "type": "functional", "procedure,_shortened": "as §3"}, "Rattus norvegicus [17]": {"species_on_record": "Rattus norvegicus", "assay": "Percent injected dose per gram lung at 6 hr", "type": "functional", "procedure,_shortened": "as §1"}, "Rattus norvegicus [18]": {"species_on_record": "Rattus norvegicus", "assay": "Percent injected dose per gram spleen at 3h", "type": "functional", "procedure,_shortened": "as §1"}, "[19]": {"assay": "Ovary/blood distribution ratio was determined in immature female rats at 6 hr", "type": "functional", "procedure,_shortened": "as §3"}, "[20]": {"assay": "Tissue/blood distribution ratio was measured in immature female rats at 1 hr", "type": "functional", "procedure,_shortened": "as §1"}, "[21]": {"assay": "Kidney/blood distribution ratio was determined in immature female rats at 3h", "type": "functional", "procedure,_shortened": "as §3"}, "[22]": {"assay": "Spleen/blood distribution ratio was determined immature female rats at 6 hr", "type": "functional", "procedure,_shortened": "as §1"}, "Rattus norvegicus [23]": {"species_on_record": "Rattus norvegicus", "assay": "Percent injected dose per gram Ovaries at 1 hr with unlabeled estradiol", "type": "functional", "procedure,_shortened": "as §2"}, "Rattus norvegicus [24]": {"species_on_record": "Rattus norvegicus", "assay": "Percent injected dose per gram thyroid at 1 hr", "type": "functional, Thyroid gland", "procedure,_shortened": "as §1"}, "Rattus norvegicus [25]": {"species_on_record": "Rattus norvegicus", "assay": "Percent injected dose per gram Muscle at 1 hr", "type": "functional", "procedure,_shortened": "as §2"}, "[26]": {"assay": "Muscle/blood distribution ratio was determined in immature female rats at 1 hr", "type": "functional", "procedure,_shortened": "as §2"}, "[27]": {"assay": "Lung/blood distribution ratio was determined in immature female rats at 3h", "type": "functional", "procedure,_shortened": "as §3"}, "[28]": {"assay": "Thyroid/blood distribution ratio was determined in immature female rats at 3h", "type": "functional", "procedure,_shortened": "as §1"}, "[29]": {"assay": "Tissue/blood distribution ratio was measured in immature female rats at 6 hr", "type": "functional", "procedure,_shortened": "as §1"}, "[30]": {"assay": "Esophagus/blood distribution ratio was determined in immature female rats at 3h", "type": "functional", "procedure,_shortened": "as §3"}, "[31]": {"assay": "Tissue/blood distribution ratio was measured in immature female rats at 1h, unlabeled estradiol (18 microg) coinjected", "type": "functional", "procedure,_shortened": "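Immature female rats given iv [77Br]bromonorhexestrol with 16α-[125I]iodoestradiol (2 μCi each) plus 18 μg unlabeled estradiol coinjected; killed at 1 h. Tissue and blood were weighed and counted, and tissue-to-blood radioactivity ratios were computed; 5 animals, mean ± SD.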"}, "[32]": {"assay": "Liver/blood distribution ratio was determined in immature female rats at 6 hr", "type": "functional", "procedure,_shortened": "as §3"}, "Rattus norvegicus [33]": {"species_on_record": "Rattus norvegicus", "assay": "Percent injected dose per gram liver at 6 hr", "type": "functional", "procedure,_shortened": "as §1"}, "Rattus norvegicus [34]": {"species_on_record": "Rattus norvegicus", "assay": "Percent injected dose per gram kidney at 3h", "type": "functional", "procedure,_shortened": "as §3"}, "[35]": {"assay": "Muscle/blood distribution ratio was determined in immature female rats at 3h", "type": "functional", "procedure,_shortened": "as §3"}, "[36]": {"assay": "Liver/blood distribution ratio was determined in immature female rats at 1 hr with unlabeled estradiol", "type": "functional", "procedure,_shortened": "as §2"}, "Rattus norvegicus [37]": {"species_on_record": "Rattus norvegicus", "assay": "Percent injected dose per gram blood at 3h", "type": "functional", "procedure,_shortened": "as §3"}, "Rattus norvegicus [38]": {"species_on_record": "Rattus norvegicus", "assay": "Percent injected dose per gram liver at 3h", "type": "functional", "procedure,_shortened": "as §1"}, "Rattus norvegicus [39]": {"species_on_record": "Rattus norvegicus", "assay": "Percent injected dose per gram lung at 1 hr with unlabeled estradiol", "type": "functional", "procedure,_shortened": "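Same iv biodistribution in immature female rats, killed at 1 h, with unlabeled estradiol coinjected to block receptor uptake: 9 μg with [125I]iodonorhexestrol (3 rats), 18 μg with the [77Br]bromonorhexestrol/16α-[125I]iodoestradiol pair (5 rats). Tissue and blood radioactivity were counted as % injected dose/g and tissue-to-blood ratio.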"}, "[40]": {"assay": "Esophagus/blood distribution ratio was determined in immature female rats at 6 hr", "type": "functional", "procedure,_shortened": "as §3"}}, "data": [{"smiles": "C[C@]12CC[C@@H]3c4ccc(O)cc4CC[C@H]3[C@@H]1C[C@@H](I)[C@@H]2O", "values": [{"measurement": "Injected dose", "setting": "Rattus norvegicus [1]", "value": 0.36, "unit": "%"}, {"measurement": "Ratio", "setting": "[2]", "value": 3.55}, {"measurement": "Injected dose", "setting": "Rattus norvegicus [3]", "value": 0.22, "unit": "%"}, {"measurement": "Ratio", "setting": "[4]", "value": 0.67}, {"measurement": "Ratio", "setting": "[5]", "value": 3.02}, {"measurement": "Injected dose", "setting": "Rattus norvegicus [6]", "value": 0.05, "unit": "%"}, {"measurement": "Ratio", "setting": "[7]", "value": 2.03}, {"measurement": "Ratio", "setting": "[8]", "value": 1.4}, {"measurement": "Ratio", "setting": "[9]", "value": 7.36}, {"measurement": "Injected dose", "setting": "Rattus norvegicus [10]", "value": 2.77, "unit": "%"}, {"measurement": "Injected dose", "setting": "Rattus norvegicus [11]", "value": 1.07, "unit": "%"}, {"measurement": "Injected dose", "setting": "Rattus norvegicus [12]", "value": 6.83, "unit": "%"}, {"measurement": "Injected dose", "setting": "Rattus norvegicus [13]", "value": 0.92, "unit": "%"}, {"measurement": "Ratio", "setting": "[14]", "value": 0.27}, {"measurement": "Injected dose", "setting": "Rattus norvegicus [15]", "value": 0.32, "unit": "%"}, {"measurement": "Ratio", "setting": "[16]", "value": 4.76}, {"measurement": "Injected dose", "setting": "Rattus norvegicus [17]", "value": 0.14, "unit": "%"}, {"measurement": "Injected dose", "setting": "Rattus norvegicus [18]", "value": 0.18, "unit": "%"}, {"measurement": "Ratio", "setting": "[19]", "value": 2.49}, {"measurement": "Ratio", "setting": "[20]", "value": 1}, {"measurement": "Ratio", "setting": "[21]", "value": 1.83}, {"measurement": "Ratio", "setting": "[22]", "value": 0.35}, {"measurement": "Injected dose", "setting": "Rattus norvegicus [23]", "value": 2.47, "unit": "%"}, {"measurement": "Injected dose", "setting": "Rattus norvegicus [24]", "value": 7.46, "unit": "%"}, {"measurement": "Injected dose", "setting": "Rattus norvegicus [25]", "value": 0.53, "unit": "%"}, {"measurement": "Ratio", "setting": "[26]", "value": 0.42}, {"measurement": "Ratio", "setting": "[27]", "value": 0.67}, {"measurement": "Ratio", "setting": "[28]", "value": 192.8}, {"measurement": "Ratio", "setting": "[29]", "value": 1}, {"measurement": "Ratio", "setting": "[30]", "value": 0.47}, {"measurement": "Ratio", "setting": "[31]", "value": 1}, {"measurement": "Ratio", "setting": "[32]", "value": 6.28}, {"measurement": "Injected dose", "setting": "Rattus norvegicus [33]", "value": 0.9, "unit": "%"}, {"measurement": "Injected dose", "setting": "Rattus norvegicus [34]", "value": 0.94, "unit": "%"}, {"measurement": "Ratio", "setting": "[35]", "value": 0.25}, {"measurement": "Ratio", "setting": "[36]", "value": 3.95}, {"measurement": "Injected dose", "setting": "Rattus norvegicus [37]", "value": 0.46, "unit": "%"}, {"measurement": "Injected dose", "setting": "Rattus norvegicus [38]", "value": 1.96, "unit": "%"}, {"measurement": "Injected dose", "setting": "Rattus norvegicus [39]", "value": 1.76, "unit": "%"}, {"measurement": "Ratio", "setting": "[40]", "value": 0.76}]}]}
